This is a sample that favours compounds with a hit; in the whole collection about 1.4% have one here.
CAL PDZ FP-1: CAL PDZ (human) peptide binding inhibition; purified CAL PDZ, TMR-peptide fluorescence polarization, 1 h; inhibition, % at 24.9 µM; 0.92% of 300,000 active;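 active = mean inhibition of at least 30% with at least half of replicates also reaching 30%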;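 note: 0% = DMSO neutral control and 100% = excess unlabeled competitor peptide PRC23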
DDE Tn6 FP inh: disrupts Tn6 cyclic peptide binding to fibrin D-Dimer-E complex. Fibrin DD(E) TRITC-Tn6 fluorescence polarization displacement. inhibition, % at 8.3 µM. 0.21% of 370,000 active;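 active = inhibition above a per-campaign cutoff: mean of compounds within control limits plus 3 SD, cut at about 15% in these data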;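 note: 0% = median of all compound wells on the plate and 100% = blocking peptide control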
DDE Tn7 FP inh: DD(E)-Tn7 binding inhibition, primary FP screen; FP displacement of FITC-Tn7 peptide from fibrin DD(E); 0% = median of compound wells per plate; P02675; AID 720508; 0.13% of 370,000 active; inhibition, % at 8.3 µM;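 active = inhibition above the mean of compounds falling within the control limits plus 3 SD of them, cut at about 14% in these data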;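 note: 0% = plate median of compound wells and 100% = 10 µM Aha-Tn7 peptide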
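Assay system: human fibrin DD(E). Input: DD(E) 2 µM final. Medium: Tris buffer with calcium and detergent, pH 7.8. Compound dosing: single point at 8.3 µM. Timing: 10 min plus 3 h, room temperature. Technique: fluorescence polarization of the labelled Tn7 tracer. Read-out: percent inhibition. Replicates: singlicate testing.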
CAL PDZ FP-2: human CAL PDZ-peptide interaction inhibition; Q9HD26; purified CAL PDZ, TMR-peptide fluorescence polarization, 1 h; inhibition, % at 20 µM; 0.02% of 330,000 active;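 active = highest replicate inhibition of at least 40%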;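 note: plate controls were DMSO neutral control wells for no effect and unlabeled competitor peptide control wells for full effect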
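System: tagged CAL PDZ domain. Schedule: 1 h room-temperature incubation prior to read. Signal: fluorescence polarization (mP). Measure: percent inhibition from loss of millipolarization.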
Arrestin-AP2 inh: blocks beta-arrestin peptide binding to AP2 adaptin | FITC-arrestin peptide / GST-AP2 beads, flow cytometry; AP2 beta2 appendage carries R879A mutation | inhibition, % at 10 µM | 0.31% of 340,000 active | AID 504490;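 active = inhibition above a set limit, near 3 SD of compounds lacking own fluorescence, cut at about 54% in these data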;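 note: plate controls were DMSO wells for no effect and 5 µM unlabelled arrestin peptide for full effect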
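System: GST-tagged AP2 beta2-adaptin appendage (R879A) on 4 µm glutathione beads / Reagent: FITC-arrestin peptide, 50 nM / Detection: HyperCyt-sampled flow cytometry, FL1 channel, ex 488/em 535 nm / Timing: 12 min plus 1 h, RT / Buffer or medium: PBS plus Tween 20 (0.05%) and BSA (0.1%)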
Arr AP2 CP1: inhibitors of human beta-arrestin and AP2 interaction | shares compounds with Arrestin-AP2 inh | GST-AP2 beads, FITC arrestin peptide binding, flow cytometry; GST-fused beta2-adaptin appendage, R879A mutant | inhibition, % at 10 µM | 2% of 1,300 active | AID 504908;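 active = inhibition above a set limit, roughly 3 SD of non-fluorescent compound noise, cut at about 38% in these data; inactive = inhibition at or below that limit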;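 note: loss of bead fluorescence from 50 nM FITC arrestin peptide bound to appendage; 0% = negative control wells and 100% = excess unlabelled arrestin peptide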
Target sequence (P63010 whole entry, looked up, the tested form may be a part, one chain of several): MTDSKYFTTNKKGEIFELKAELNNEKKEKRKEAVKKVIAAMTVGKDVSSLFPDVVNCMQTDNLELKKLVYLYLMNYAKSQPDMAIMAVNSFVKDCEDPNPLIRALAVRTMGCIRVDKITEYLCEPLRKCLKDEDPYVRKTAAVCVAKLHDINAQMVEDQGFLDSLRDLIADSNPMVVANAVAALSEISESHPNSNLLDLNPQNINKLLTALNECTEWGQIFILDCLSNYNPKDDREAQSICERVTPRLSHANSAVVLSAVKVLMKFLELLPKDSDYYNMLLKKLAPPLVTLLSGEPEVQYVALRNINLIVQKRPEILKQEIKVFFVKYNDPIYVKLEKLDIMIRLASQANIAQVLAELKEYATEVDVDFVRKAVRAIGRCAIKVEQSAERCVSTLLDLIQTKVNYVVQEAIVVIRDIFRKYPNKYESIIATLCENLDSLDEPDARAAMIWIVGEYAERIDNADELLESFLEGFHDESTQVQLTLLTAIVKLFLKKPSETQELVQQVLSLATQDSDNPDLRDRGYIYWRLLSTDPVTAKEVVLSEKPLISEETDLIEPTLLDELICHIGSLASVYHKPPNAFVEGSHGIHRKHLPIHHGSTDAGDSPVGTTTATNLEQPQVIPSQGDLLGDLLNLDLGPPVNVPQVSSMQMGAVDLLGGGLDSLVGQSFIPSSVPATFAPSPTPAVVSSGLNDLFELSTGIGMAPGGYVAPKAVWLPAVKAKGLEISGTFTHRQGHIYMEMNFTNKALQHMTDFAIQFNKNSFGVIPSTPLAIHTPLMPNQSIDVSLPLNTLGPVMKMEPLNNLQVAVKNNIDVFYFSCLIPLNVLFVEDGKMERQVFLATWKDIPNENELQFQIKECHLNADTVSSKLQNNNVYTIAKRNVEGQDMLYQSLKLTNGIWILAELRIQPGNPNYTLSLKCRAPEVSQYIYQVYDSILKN
GST GSH counter: counter-screen for beta-arrestin AP2 inhibitors: GST-GSH bead binding; AID 588338; inhibition, % at 10 µM; 2% of 1,300 active; shares compounds with Arrestin-AP2 inh; GST-fluorescein binding to GSH beads, fluorescence;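 active = inhibition above 50%, about 3 SD of the inhibition seen with non-fluorescent compounds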;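 note: fluorescein maleimide labelled GST captured on 4 micron glutathione beads; higher means more loss of bead fluorescence from quenching or blocked binding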
* = called active by the depositor; nt = no result shown.

SMILES	CAL PDZ FP-1	DDE Tn6 FP inh	DDE Tn7 FP inh	CAL PDZ FP-2	Arrestin-AP2 inh	Arr AP2 CP1	GST GSH counter
CN(C)Cc1c(C(C)(C)O)[nH]c2cc(F)ccc12	nt	-5	7	nt	nt	nt	nt
Nc1[nH]c(C(=O)c2ccccc2)c(-c2ccc(Cl)c(F)c2)c1C(=O)c1c[nH]c2ccccc12	nt	8	2	nt	nt	nt	nt
COCCCNC(=O)C[C@H]1C[C@@]2(C(=O)OC)C(=C[C@H](C(C)C)O[C@@H]2C2CC2)N(Cc2ccc3c(c2)OCO3)C1=O	nt	-5	1	nt	nt	nt	nt
COCc1ccc(CN2CCC(C(=O)Nc3cccc(-c4cscn4)c3)CC2)o1	2	10	-6	-2	-4	nt	nt
O=C1CCCC/C1=N\Nc1ccc(OCc2ccccc2)cc1	-4	-5	-8	-2	98*	-2	22
CCCCNC(=O)O[C@H]1CC[C@@]23CCCN2C(=O)CCC[C@H]3[C@H]1CCC	nt	2	-1	nt	nt	nt	nt
O=C(NCCc1ccccc1F)c1cc2ccccn2n1	nt	-1	-1	nt	nt	nt	nt
c1ccc(-c2c[nH]c3cccc(C4CCCCC4)c23)cc1	nt	-2	-3	nt	nt	nt	nt
COCCNC(=O)Cn1nc(-c2ccc(Cl)cc2)c2ccccc2c1=O	nt	1	-7	-1	64*	-4	3
COc1ccc(Cl)cc1NC(=O)COC(=O)C1CCCCC1	1	3	-2	1	57*	6	-7
Cn1c(=O)c2c(nc(Oc3ccccc3Br)n2C)n(C)c1=O	-8	5	1	-2	-12	nt	nt
O=[N+]([O-])c1ccc(/C=C/c2ccc3cccc(O)c3n2)cc1	-5	-4	7	-1	57*	-8	-5
Cc1cc(OC[C@@H](O)CN2CCC(C(O)(c3ccccc3)c3ccccc3)CC2)ccc1Br	nt	-6	-7	nt	nt	nt	nt
CC(=O)n1nc(-c2ccncc2)nc1SCC(=O)Nc1cccc(Cl)c1	45*	3	-1	-2	3	nt	nt
COc1ccccc1N1CCN(C(=O)c2c(-c3c(F)cccc3Cl)noc2C)CC1	0	-7	-1	0	3	nt	nt
COc1cccc(C2SCC(=O)N2c2ccc(C)cc2)c1OC (stereo not given)	2	2	-3	-1	3	nt	nt
O=C(NC(NC(=S)Nc1ccccc1Cl)C(Cl)(Cl)Cl)c1cccc(Cl)c1 (stereo not given)	20	-4	-4	-1	-3	nt	nt
CC(C)c1ccc(C(=O)OCC(=O)c2c(N)n(C)c(=O)n(C)c2=O)cc1	nt	6	6	1	20	18	3
CCOC(=O)N1CCN(C(=O)c2ccc3c(=O)n(-c4ccc(OC)cc4)c(=S)[nH]c3c2)CC1	nt	-3	-1	0	-3	nt	nt
CC(=O)CC(=O)Nc1ccc(C(N)=O)cc1	-5	0	1	-2	46	-9	-6
CSCCCNC(=O)Cn1nc(Cc2ccncc2)c2ccccc2c1=O	nt	4	-3	nt	nt	nt	nt
CCc1ccc(NC(=O)Nc2ccon2)cc1	1	-11	7	0	4	nt	nt
Cc1ccc2c(c1)c1nc3ccccc3nc1n2CCN1CCOCC1	nt	3	-1	-2	16	nt	nt
CC(C)(C)[C@H]1C=C(C(=O)N2CCOCC2)O[C@@H](OCCCCO)C1	1	10	-11	0	54*	-7	-2
COc1cccc(/C=C2\SC(=S)N(CCC(=O)Nc3ccc(O)cc3)C2=O)c1	-2	-3	1	0	41	nt	nt
SMILES	CAL PDZ FP-1	DDE Tn6 FP inh	DDE Tn7 FP inh	CAL PDZ FP-2	Arrestin-AP2 inh	Arr AP2 CP1	GST GSH counter
CCC1Oc2ccc(C)cc2N(CC(=O)NCCCN2CCCC2)C1=O (stereo not given)	36*	-2	-4	0	17	nt	nt
O=S1(=O)c2ccc(Br)cc2OC[C@H](Cc2ccccc2)N1Cc1cn(Cc2ccc(Br)cc2)nn1	nt	2	0	nt	nt	nt	nt
Cn1c(=O)oc2cc(S(=O)(=O)N3CCN(CCO)CC3)ccc21	nt	-6	7	nt	nt	nt	nt
COc1ccc(NS(=O)(=O)c2cccc(C(=O)NCC3(N4CCCCC4)CCCCC3)c2)cc1	0	4	-1	-1	-19	12	6
COc1cc(C(=O)OCC(=O)c2c(N)n(C)c(=O)n(C)c2=O)ccc1OCCC(C)C	26	-9	3	-1	55*	6	-4
O=C(NCCO)[C@H](Cc1ccccc1)NC1(C(=O)NCCN2CCOCC2)CCCCC1	nt	4	3	nt	nt	nt	nt
COc1ccccc1CCn1cnc(-c2ccc(F)cc2)c1CC(C)C	nt	-3	0	nt	nt	nt	nt
COc1ccccc1-n1cnc2c(c1=O)c1nc3ccccc3nc1n2CCc1ccccc1	0	-8	-5	-1	73*	1	68*
COC(=O)[C@]12CCCCC=C1N(Cc1ccc(OC)cc1)C(=O)[C@@H]2CC(=O)NCCC(C)C	nt	-5	3	nt	nt	nt	nt
Cc1ccc(Cn2c(C)c3cnn(CC(=O)NC4CCCC4)c(=O)c3c2C)cc1	nt	-3	-5	-1	0	nt	nt
CN(C)c1cccc(/C=C2\CC3(OC(=O)C4CCCC4)CCCN2C3)c1 (stereo not given)	nt	0	2	nt	nt	nt	nt
COc1ccc(OC)c(NC(=O)CSc2nnc(CCCO)n2-c2ccccc2)c1	-3	3	-2	nt	90*	-9	-1
CN1c2ccccc2N(C)C1(C)c1ccccc1	-1	4	3	0	67*	62*	26
Nc1nc(NCCO)nc(NCc2ccccc2)c1[N+](=O)[O-]	-2	nt	nt	0	-4	nt	nt
O=C(NC1CCCCN(Cc2cccc(Cl)c2)C1=O)c1c(F)cccc1F (stereo not given)	nt	5	1	nt	nt	nt	nt
Cc1ccc(-c2nnc(SCC(=O)N/N=C/c3ccccc3C(=O)O)n2C2CCCCC2)cc1	-4	2	5	-3	68*	4	-5
Clc1ccccc1CSc1ncn(-c2ccccc2)n1	3	-6	-4	0	5	nt	nt
O=[N+]([O-])c1ccc(/C=C/c2ccc3ccccc3n2)cc1	-5	-2	-11	1	-12	nt	nt
O=C1NC(=S)N/C1=C/C=C/c1ccccc1	-2	0	2	-3	106*	-9	2
COC(=O)[C@]12C[C@H](CC(=O)NCc3cccc(C(F)(F)F)c3)C(=O)N(Cc3ccco3)C1=C[C@H](C(C)(C)C)O[C@@H]2C	nt	4	-2	nt	nt	nt	nt

Compound activity: PubChem, several laboratories
